In ChEMBL document CHEMBL1135477, “Antifungal agents. 10. New derivatives of 1-[(aryl)[4-aryl-1H-pyrrol-3-yl]methyl]-1H-imidazole, synthesis, anti-candida activity, and quantitative structure-analysis relationship studies” (J Med Chem, 2002):
Converted amounts (≈) assume the structure as drawn.

What was measured:
Type in all cases: functional
[1] = tested on: Candida albicans; experiment: In vitro antifungal activity against 40 strains of Candida albicans at pH 5.8; (range is from 1 to 32)
Method in brief: (§1)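 Broth serial-dilution MIC against 40 clinical C. albicans isolates from hospitalized patients, grown in Sabouraud broth at pH 7.2 or 5.8. Cells were pre-grown 18 h at 37 °C, inoculated at 10³/mL, and read at 24 h, 37 °C. Doubling dilutions ran 0.25–256 μg/mL from a DMSO/water solution. MIC was the lowest concentration with no visible growth against a DMSO/water blank.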

[2] = tested on: Candida; experiment: Tested In vitro for antifungal activity against Candida species. at pH 7.2; (percent of resistant species at 256 ug/mL)
Method in brief: (§2)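 Broth serial-dilution test in Sabouraud broth at pH 7.2 or 5.8, against 3 fresh clinical non-albicans isolates (two C. glabrata, one C. krusei). Inocula were 10³/mL, pre-grown 18 h at 37 °C. Compound was twofold-diluted over 0.25–256 µg/mL and read at 24 h, 37 °C for visible growth.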

[3] = tested on: Candida; experiment: Tested in vitro for antifungal activity against Candida species. at pH 5.8 (percent of resistant species at 256 ug/mL); method in brief: as §2
[4] = tested on: Candida albicans; experiment: In vitro antifungal activity against 40 strains of Candida albicans at pH 5.8; method in brief: as §1
[5] = target: Lanosterol 14-alpha demethylase (Candida albicans (strain SC5314 / ATCC MYA-2876) (Yeast), UniProt P10613); experiment: Anticandida activity- (MIC90 compound) / (MIC90 bifonazole)
Chain of Lanosterol 14-alpha demethylase (P10613 whole entry): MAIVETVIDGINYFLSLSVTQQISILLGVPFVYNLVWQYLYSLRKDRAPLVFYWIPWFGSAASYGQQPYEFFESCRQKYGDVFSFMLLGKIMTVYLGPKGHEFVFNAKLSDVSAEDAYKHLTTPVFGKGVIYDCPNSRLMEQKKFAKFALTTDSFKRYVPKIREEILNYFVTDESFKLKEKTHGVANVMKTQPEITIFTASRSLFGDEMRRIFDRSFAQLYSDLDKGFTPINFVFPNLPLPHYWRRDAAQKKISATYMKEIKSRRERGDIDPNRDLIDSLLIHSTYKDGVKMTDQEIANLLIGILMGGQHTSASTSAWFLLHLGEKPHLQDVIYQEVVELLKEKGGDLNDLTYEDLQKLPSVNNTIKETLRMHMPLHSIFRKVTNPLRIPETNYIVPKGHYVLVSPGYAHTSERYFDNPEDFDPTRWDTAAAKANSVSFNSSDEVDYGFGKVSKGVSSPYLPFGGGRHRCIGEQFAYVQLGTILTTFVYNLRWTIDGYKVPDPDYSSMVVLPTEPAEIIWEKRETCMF

[6] = tested on: Candida albicans; experiment: In vitro antifungal activity against 40 strains of Candida albicans at pH 5.8; (percent of resistant species at 256 ug/mL)
Method in brief: (§3)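 Broth serial-dilution test in Sabouraud broth at pH 7.2 or 5.8, against 40 fresh clinical C. albicans isolates from hospitalized patients. Inocula were 10³/mL, pre-grown 18 h at 37 °C in Sabouraud dextrose broth. Compound from a DMSO/water stock was twofold-diluted over 0.25–256 µg/mL. Visible growth was read at 24 h, 37 °C.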

[7] = tested on: Candida albicans; experiment: In vitro antifungal activity against 40 strains of Candida albicans at pH 7.2; (percent of resistant species at 256 ug/mL); method in brief: as §3
[8] = tested on: Candida albicans; experiment: In vitro antifungal activity against 40 strains of Candida albicans at pH 7.2; minimum inhibitory concentration (range is from 4 to 64); method in brief: as §1
[9] = tested on: Candida; experiment: Tested In vitro for antifungal activity against Candida species. at pH 7.2; (range is from 8 to 128)
Method in brief: (§4)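 Liquid serial-dilution MIC against 3 freshly isolated clinical Candida strains (two C. glabrata, one C. krusei) in Sabouraud broth at pH 7.2 or 5.8. Inoculum was 10³/mL after 18 h pre-culture at 37 °C, read at 24 h, 37 °C. Range was 0.25–256 μg/mL. Endpoint was no visible growth versus a DMSO/water blank.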

[10] = tested on: Candida; experiment: Tested in vitro for antifungal activity against Candida species. at pH 5.8; range is from 4 to 16
Method in brief: (§5)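 Fresh clinical isolates (two C. glabrata, one C. krusei) were pre-grown 18 h at 37 °C in Sabouraud dextrose broth. Broth double-dilution was run in Sabouraud broth at pH 5.8 or 7.2 over 0.25–256 µg/mL from a DMSO/water stock, with 10³/mL inoculum.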

[11] = tested on: Candida; experiment: Tested In vitro for antifungal activity against Candida species. at pH 7.2; method in brief: as §4
[12] = tested on: Candida; experiment: Tested in vitro for antifungal activity against Candida species. at pH 5.8; method in brief: as §4
[13] = tested on: Candida albicans; experiment: In vitro antifungal activity against 40 strains of Candida albicans at pH 7.2; method in brief: as §1
[14] = tested on: Candida; experiment: Tested in vitro for antifungal activity against Candida species. at pH 7.2 (percent of resistant species at 256 ug/mL); method in brief: as §2
[15] = tested on: Candida albicans; experiment: Tested in vitro for antifungal activity against Candida albicans at pH 5.8; method in brief: as §1
[16] = tested on: Candida albicans; experiment: In vitro antifungal activity against Candida albicans (40 strains) at pH 7.2(value ranges from 0.5 to 32); method in brief: as §1
[17] = tested on: Candida albicans; experiment: Tested in vitro for antifungal activity against Candida albicans at pH 5.8 (range 1-8); method in brief: as §1
[18] = tested on: Candida; experiment: Tested in vitro for antifungal activity against Candida species. at pH 7.2 (value ranges from 0.5 to 8); method in brief: as §5
[19] = tested on: Candida; experiment: Tested in vitro for antifungal activity against Candida species. at pH 7.2; method in brief: as §5
[20] = tested on: Candida albicans; experiment: In vitro antifungal activity against Candida albicans (40 strains) at pH 5.8,(percent of resistant species at 256 ug/mL); method in brief: as §3
[21] = tested on: Candida albicans; experiment: In vitro antifungal activity against Candida albicans (40 strains) at pH 7.2,(percent of resistant species at 256 ug/mL); method in brief: as §3
[22] = tested on: Candida albicans; experiment: In vitro antifungal activity against Candida albicans (40 strains) at pH 7.2; method in brief: as §1
[23] = tested on: Candida; experiment: In vitro antifungal activity against 40 strains at pH 5.8,(percent of resistant species at 256 ug/mL); method in brief: as §3
[24] = tested on: Candida albicans; experiment: IIn vitro antifungal activity against 40 strains of Candida albicans at pH 7.2; minimum inhibitory concentration (range is from 16 to 256); method in brief: as §1
[25] = tested on: Candida albicans; experiment: In vitro antifungal activity against 40 strains of Candida albicans at pH 5.8; (range is from 32 to 256); method in brief: as §1
[26] = tested on: Candida; experiment: Tested in vitro for antifungal activity against Candida species. at pH 5.8; value ranges from 128 to >256; method in brief: as §5

What does the source list for `CSc1ccc(-c2c[nH]cc2[C@H](c2ccc(Cl)cc2Cl)n2ccnc2)cc1`?
Range [1]: 32 µg/mL; Resistance [2]: 0%; Resistance [3]: 0%; MIC [4]: 7 µg/mL (≈ 16.9 µM); MIC50 [4]: 4 µg/mL (≈ 9.65 µM); MIC90 [4]: 8 µg/mL (≈ 19.3 µM); Ratio [5]: 3; Resistance [6]: 0%; Resistance [7]: 0%; Range [8]: 64 µg/mL; Range [9]: 128 µg/mL; Range [10]: 16 µg/mL; MIC [11]: 66.6 µg/mL (≈ 161 µM); MIC50 [11]: 64 µg/mL (≈ 154 µM); MIC90 [11]: 128 µg/mL (≈ 309 µM); MIC [12]: 9.3 µg/mL (≈ 22.4 µM); MIC50 [12]: 8 µg/mL (≈ 19.3 µM); MIC90 [12]: 16 µg/mL (≈ 38.6 µM); MIC [13]: 9.14 µg/mL (≈ 22.1 µM); MIC50 [13]: 4 µg/mL (≈ 9.65 µM); MIC90 [13]: 8 µg/mL (≈ 19.3 µM)

Which results are given for `Clc1ccc(-c2c[nH]cc2[C@H](c2ccc(Cl)cc2Cl)n2ccnc2)cc1`?
Resistance [14]: 0%; Ratio [5]: 0.8; MIC [15]: 3.6 µg/mL (≈ 8.94 µM); MIC50 [15]: 1 µg/mL (≈ 2.48 µM); MIC90 [15]: 2 µg/mL (≈ 4.97 µM); Range [16]: 32 µg/mL; Range [17]: 8 µg/mL; Range [18]: 8 µg/mL; MIC [12]: 6 µg/mL (≈ 14.9 µM); MIC50 [12]: 8 µg/mL (≈ 19.9 µM); MIC90 [12]: 64 µg/mL (≈ 159 µM); Range [12]: 64 µg/mL; MIC [19]: 5.01 µg/mL (≈ 12.4 µM); MIC50 [19]: 8 µg/mL (≈ 19.9 µM); MIC90 [19]: 8 µg/mL (≈ 19.9 µM); Resistance [20]: 0%; Resistance [21]: 0%; MIC [22]: 2.14 µg/mL (≈ 5.31 µM); MIC50 [22]: 2 µg/mL (≈ 4.97 µM); MIC90 [22]: 4 µg/mL (≈ 9.93 µM); Resistance [23]: 0%

With `Oc1ccc(-c2c[nH]cc2[C@@H](c2ccc(Cl)cc2Cl)n2ccnc2)cc1` as the compound, how does the Range [24] read?
The Range was 256 µg/mL.

And the Range [25]?
The Range was 256 µg/mL.

And the Resistance [2]?
The Resistance was 0%.

What about the Resistance [3] of the same compound?
The Resistance was 67%.

What about the MIC [4] of the same compound?
The MIC was 150 µg/mL (≈ 390 µM).

What about the MIC50 [4] of the same compound?
The MIC50 was 32 µg/mL (≈ 83.3 µM).

And the MIC90 [4]?
Its MIC90 is 128 µg/mL (≈ 333 µM).

And the Ratio [5]?
The Ratio was 26.

What about the Resistance [6] of the same compound?
Its Resistance is 26%.

What about the Resistance [7] of the same compound?
The Resistance was 0%.

What about the Range [26] of the same compound?
The Range was greater than 256 µg/mL.

What about the MIC [11] of the same compound?
The MIC was 256 µg/mL (≈ 666 µM).

What about the MIC50 [11] of the same compound?
The MIC50 was 256 µg/mL (≈ 666 µM).

What about the MIC90 [11] of the same compound?
Its MIC90 is 256 µg/mL (≈ 666 µM).

What about the Range [11] of the same compound?
The Range was 256 µg/mL.

And the MIC [12]?
Its MIC is 128 µg/mL (≈ 333 µM).

What about the MIC50 [12] of the same compound?
Its MIC50 is greater than 256 µg/mL.

And the MIC90 [12]?
Its MIC90 is greater than 256 µg/mL.

And the MIC [13]?
The MIC was 77.8 µg/mL (≈ 202 µM).

What about the MIC50 [13] of the same compound?
The MIC50 was 16 µg/mL (≈ 41.6 µM).

What about the MIC90 [13] of the same compound?
The MIC90 was 256 µg/mL (≈ 666 µM).
